Test results: ChEMBL document CHEMBL1149351, “4-Amino-2-alkyl-butyramides as small molecule CCR2 antagonists with favorable pharmacokinetic properties” (Bioorg Med Chem Lett, 2006)

How the values were obtained:
[1] = target: T1, C-C chemokine receptor type 2 (Homo sapiens, UniProt P41597); test: Displacement of [125I]MCP-1 from human CCR2b expressed in human monocyte cells; assay type: cell-based
Method in brief: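 Human monocytes (5 × 10⁴) incubated with ¹²⁵I-hMCP-1 (20–50 pM; 2200 Ci/mmol) plus varying unlabeled competitor, 60 min at room temperature, in 50 mM HEPES, 5 mM MgCl₂, 1 mM CaCl₂, pH 7.4. Stopped by filtration on PEI-presoaked GF/B filters, washed with 25 mM HEPES pH 7.5/500 mM NaCl, then scintillation counted. Means of at least two separate experiments.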
Target sequence in this assay (P41597 whole entry): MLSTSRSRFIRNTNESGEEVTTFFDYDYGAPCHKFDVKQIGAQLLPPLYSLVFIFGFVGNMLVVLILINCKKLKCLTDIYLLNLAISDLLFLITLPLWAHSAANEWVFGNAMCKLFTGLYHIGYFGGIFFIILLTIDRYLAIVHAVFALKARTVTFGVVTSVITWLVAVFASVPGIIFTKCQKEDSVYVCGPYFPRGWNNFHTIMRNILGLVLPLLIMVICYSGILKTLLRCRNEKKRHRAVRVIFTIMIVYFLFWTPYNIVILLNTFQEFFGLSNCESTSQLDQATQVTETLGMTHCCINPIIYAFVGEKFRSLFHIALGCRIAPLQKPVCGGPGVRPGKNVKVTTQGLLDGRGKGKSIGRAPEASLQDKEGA

[2] = target: T1, C-C chemokine receptor type 2; test: Displacement of [125I]MCP-1 from human CCR2b expressed in CHO cells; assay type: cell-based
Target sequence in this assay (P41597 whole entry): as above

[3] = target: T1, C-C chemokine receptor type 2; test: Inhibition of [125I]MCP-1 binding to human CCR2b expressed in CHO cells at 1 uM; assay type: cell-based
Target sequence in this assay (P41597 whole entry, looked up): as the sequence (P41597 whole entry) above

[4] = target: T1, C-C chemokine receptor type 2; test: Activity at CCR2b by calcium flux based FLIPR assay in CHO cells; assay type: functional, cell-based
Target sequence in this assay (P41597 whole entry): as above

[5] = target: C-C chemokine receptor type 5 (Homo sapiens) (UniProt P51681); test: Inhibition of CCR5 at 1 uM
[6] = target: T2, C-C chemokine receptor type 3 (Homo sapiens) (UniProt P51677); test: Inhibition of human CCR3 at 4 uM
T2 sequence (whole entry): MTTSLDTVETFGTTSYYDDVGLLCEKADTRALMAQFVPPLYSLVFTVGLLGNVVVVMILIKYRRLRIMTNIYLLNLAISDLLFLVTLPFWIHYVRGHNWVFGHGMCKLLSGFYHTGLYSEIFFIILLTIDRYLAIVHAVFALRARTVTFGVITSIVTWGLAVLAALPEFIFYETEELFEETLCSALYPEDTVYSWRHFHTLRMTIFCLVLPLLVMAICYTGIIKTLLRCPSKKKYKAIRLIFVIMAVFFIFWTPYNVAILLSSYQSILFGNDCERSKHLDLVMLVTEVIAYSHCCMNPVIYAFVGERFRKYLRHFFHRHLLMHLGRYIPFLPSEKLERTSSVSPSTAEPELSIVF

Rattus norvegicus [7] = test: Tmax in Sprague-Dawley rat at 3 mg/kg, po; assay type: ADME, organism-based; design: dose 3 mg/kg, route oral; settings: in vivo
[8] = Cmax in Sprague-Dawley rat at 3 mg/kg, po; assay type: ADME, organism-based; design: dose 3 mg/kg, route oral; settings: in vivo
Rattus norvegicus [9] = test: Oral bioavailability in Sprague-Dawley rat at 3 mg/kg, po; assay type: ADME, organism-based; settings: in vivo
[10] = Volume of distribution in Sprague-Dawley rat at 1 mg/kg, iv; assay type: ADME, organism-based; design: dose 1 mg/kg, route intravenous; settings: in vivo, read-out: Vdss
[11] = target: C-C chemokine receptor type 8 (Homo sapiens) (UniProt P51685); test: Inhibition of CCR8 at 1 uM
[12] = target: T3, C-C chemokine receptor type 1 (Homo sapiens) (UniProt P32246); test: Inhibition of human CCR1 at 1 uM
T3 sequence (whole entry): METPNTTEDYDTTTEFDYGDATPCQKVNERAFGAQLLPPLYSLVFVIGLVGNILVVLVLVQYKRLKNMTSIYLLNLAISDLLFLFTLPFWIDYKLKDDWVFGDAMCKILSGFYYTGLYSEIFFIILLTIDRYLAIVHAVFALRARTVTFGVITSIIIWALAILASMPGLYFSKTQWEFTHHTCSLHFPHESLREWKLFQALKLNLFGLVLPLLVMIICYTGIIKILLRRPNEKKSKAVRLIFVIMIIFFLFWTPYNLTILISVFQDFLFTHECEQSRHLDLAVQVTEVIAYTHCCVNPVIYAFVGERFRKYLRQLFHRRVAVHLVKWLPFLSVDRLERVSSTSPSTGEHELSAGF

Rattus norvegicus [13] = test: AUC in Sprague-Dawley rat at 3 mg/kg, po; assay type: ADME, organism-based, Plasma; design: dose 3 mg/kg, route oral; settings: in vivo
[14] = Half life in Sprague-Dawley rat at 1 mg/kg, iv; assay type: ADME, organism-based; design: dose 1 mg/kg, route intravenous; settings: in vivo
Rattus norvegicus [15] = test: AUC in Sprague-Dawley rat at 1 mg/kg, iv; assay type: ADME, organism-based, Plasma; design: dose 1 mg/kg, route intravenous; settings: in vivo
[16] = target: C-X-C chemokine receptor type 4 (Homo sapiens) (UniProt P61073); test: Inhibition of human CXCR4 at 1 uM
[17] = Clearance in Sprague-Dawley rat at 1 mg/kg, iv; assay type: ADME, organism-based; design: dose 1 mg/kg, route intravenous; settings: in vivo
[18] = target: T1, C-C chemokine receptor type 2; test: Inhibition of [125I]MCP-1 binding to human CCR2b expressed in human monocyte cells at 1 uM; assay type: cell-based
Method in brief: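 Competition binding on human monocytes (5 × 10⁴ cells) with ¹²⁵I-hMCP-1 (20–50 pM) in 50 mM HEPES, 5 mM MgCl₂, 1 mM CaCl₂, pH 7.4, for 60 min at room temperature. Stopped by filtration through filters presoaked in 0.1% polyethyleneimine, washed with 25 mM HEPES pH 7.5 plus 500 mM NaCl. Bound label read by scintillation counting. Mean of at least two separate experiments.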
Target sequence in this assay (P41597 whole entry, looked up): as the sequence (P41597 whole entry) above

Sequence of C-C chemokine receptor type 8 (Homo sapiens) (P51685 whole entry): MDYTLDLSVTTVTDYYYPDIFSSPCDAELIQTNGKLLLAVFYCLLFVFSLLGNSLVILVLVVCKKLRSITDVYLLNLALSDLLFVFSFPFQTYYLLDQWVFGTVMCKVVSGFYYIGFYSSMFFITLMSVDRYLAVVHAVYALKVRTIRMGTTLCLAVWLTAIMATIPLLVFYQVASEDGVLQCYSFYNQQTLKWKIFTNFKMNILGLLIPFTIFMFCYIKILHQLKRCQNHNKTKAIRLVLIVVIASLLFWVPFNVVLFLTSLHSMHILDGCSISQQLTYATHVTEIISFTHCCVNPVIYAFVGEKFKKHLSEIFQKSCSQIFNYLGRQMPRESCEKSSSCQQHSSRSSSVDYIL
Sequence of C-X-C chemokine receptor type 4 (Homo sapiens) (P61073 whole entry): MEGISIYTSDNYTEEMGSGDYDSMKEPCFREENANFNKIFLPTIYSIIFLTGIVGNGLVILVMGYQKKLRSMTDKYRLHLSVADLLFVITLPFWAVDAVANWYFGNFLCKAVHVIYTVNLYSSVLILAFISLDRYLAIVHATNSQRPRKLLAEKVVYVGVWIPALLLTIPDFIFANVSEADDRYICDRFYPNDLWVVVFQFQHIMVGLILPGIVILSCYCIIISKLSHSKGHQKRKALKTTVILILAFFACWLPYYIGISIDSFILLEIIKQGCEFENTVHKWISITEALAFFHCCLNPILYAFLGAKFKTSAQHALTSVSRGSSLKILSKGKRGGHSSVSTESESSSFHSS
Sequence of C-C chemokine receptor type 5 (Homo sapiens) (P51681 whole entry, looked up): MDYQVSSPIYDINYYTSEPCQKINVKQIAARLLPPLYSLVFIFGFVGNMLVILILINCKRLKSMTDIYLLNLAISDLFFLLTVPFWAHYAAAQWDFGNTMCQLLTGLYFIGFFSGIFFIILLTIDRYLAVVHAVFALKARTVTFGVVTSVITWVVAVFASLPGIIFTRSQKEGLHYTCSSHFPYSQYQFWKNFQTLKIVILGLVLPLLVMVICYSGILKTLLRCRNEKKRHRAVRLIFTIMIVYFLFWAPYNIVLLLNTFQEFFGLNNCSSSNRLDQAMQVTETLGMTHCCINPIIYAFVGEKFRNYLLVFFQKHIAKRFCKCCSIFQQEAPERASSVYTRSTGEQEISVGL

SMILES	IC50 [1] [nM]	IC50 [2] [nM]	further results
O=C(NCc1cc(C(F)(F)F)cc(C(F)(F)F)c1)C(CCN1CCC2(C=Cc3ccccc32)CC1)Cc1ccccc1 (stereo not drawn)	232	298	
C=CC[C@H](CCN1CCC(c2ccccc2)CC1)C(=O)NCc1cc(C(F)(F)F)cc(C(F)(F)F)c1	216	642	
CS(=O)(=O)NC(CCN1CCC2(C=Cc3ccccc32)CC1)C(=O)NCc1cc(C(F)(F)F)cc(C(F)(F)F)c1 (stereo not drawn)		244	
O=C(NCc1cc(C(F)(F)F)cc(C(F)(F)F)c1)[C@@H](CCN1CCC(c2ccccc2)CC1)C1CC1	129	285	
CC[C@H]1CN(CC[C@H](C(=O)NCc2cc(C(F)(F)F)cc(C(F)(F)F)c2)c2ccc(F)cc2)CC[C@@]12C=Cc1ccccc12		437	
O=C1NCC(C(=O)NC(CCN2CCC3(C=Cc4ccccc43)CC2)C(=O)NCc2cc(C(F)(F)F)cc(C(F)(F)F)c2)N1 (stereo not drawn)		525	
CC(C)[C@H](CCN1CCC2(C=Cc3ccccc32)CC1)C(=O)NCc1cc(C(F)(F)F)cc(C(F)(F)F)c1	47	204	
C[C@H]1CN(CC[C@@H](C(=O)NCc2cc(C(F)(F)F)cc(C(F)(F)F)c2)C2CC2)CC[C@@]12C=Cc1ccccc12	13	80	
O=CNC(CCN1CCC2(C=Cc3ccccc32)CC1)C(=O)NCc1cc(C(F)(F)F)cc(C(F)(F)F)c1 (stereo not drawn)			inhibition [3]: 25%
O=C(NCc1cc(C(F)(F)F)cc(C(F)(F)F)c1)C(CCN1CCC2(C=Cc3ccccc32)CC1)NS(=O)(=O)c1ccccc1 (stereo not drawn)			inhibition [3]: 7%
C[C@H]1CN(CC[C@H](C(=O)NCc2cc(C(F)(F)F)cc(C(F)(F)F)c2)C2CCC2)CC[C@@]12C=Cc1ccccc12	12	28	IC50 [4]: 11 nM
C[C@H]1CN(CC[C@H](CC2CC2)C(=O)NCc2cc(C(F)(F)F)cc(C(F)(F)F)c2)CC[C@@]12C=Cc1ccccc12	9	25	IC50 [4]: 3 nM
CC(=O)Nc1ncc(S(=O)(=O)NC(CCN2CCC3(C=Cc4ccccc43)CC2)C(=O)NCc2cc(C(F)(F)F)cc(C(F)(F)F)c2)s1 (stereo not drawn)			inhibition [3]: 45%
O=C(NCc1cc(C(F)(F)F)cc(C(F)(F)F)c1)[C@@H](CCN1CCC(c2ccc(F)cc2)CC1)C1CC1	72	280	
COC(=O)NC(CCN1CCC2(C=Cc3ccccc32)CC1)C(=O)NCc1cc(C(F)(F)F)cc(C(F)(F)F)c1 (stereo not drawn)		805	
O=C(NCc1cc(C(F)(F)F)cc(C(F)(F)F)c1)C(CCN1CCC2(C=Cc3ccccc32)CC1)NS(=O)(=O)C(F)(F)F (stereo not drawn)		125	
O=C(NCc1cc(C(F)(F)F)cc(C(F)(F)F)c1)C(CCN1CCC2(C=Cc3ccccc32)CC1)NS(=O)(=O)c1cccs1 (stereo not drawn)			inhibition [3]: 20%
CC(C)[C@@H](CCN1CCC2(C=Cc3ccccc32)CC1)C(=O)NCc1cc(C(F)(F)F)cc(C(F)(F)F)c1	72	349	

SMILES	IC50 [1] [nM]	IC50 [2] [nM]	further results
C[C@H]1CN(CCCC(=O)NCc2cc(C(F)(F)F)cc(C(F)(F)F)c2)CC[C@@]12C=Cc1ccccc12	93	173	
CCC[C@H](CCN1CCC(c2ccccc2)CC1)C(=O)NCc1cc(C(F)(F)F)cc(C(F)(F)F)c1	42	126	
C[C@H]1CN(CC[C@H](C(=O)NCc2cc(C(F)(F)F)cc(C(F)(F)F)c2)C2CC2)CC[C@@]12C=Cc1ccccc12	4	14	inhibition [5]: 38%; inhibition [6]: 3%; Tmax (Rattus norvegicus [7]): 4.67 µM; Cmax [8]: 1580 nM; IC50 [4]: 4 nM; F (Rattus norvegicus [9]): 98%; Vd [10]: 2.19 L/kg; inhibition [11]: 9%; inhibition [12]: -5%; AUC (Rattus norvegicus [13]): 4.08 µM·h; half-life [14]: 4.11 h; AUC (Rattus norvegicus [15]): 4.17 µM·h; inhibition [16]: 8%; clearance [17]: 7.36 mL/min/kg
C[C@@H](CCN1CCC2(C=Cc3ccccc32)CC1)C(=O)NCc1cc(C(F)(F)F)cc(C(F)(F)F)c1	86	605	
C=CC[C@H](CCN1CCC2(C=Cc3ccccc32)CC1)C(=O)NCc1cc(C(F)(F)F)cc(C(F)(F)F)c1	37	193	
O=C(NCc1cc(C(F)(F)F)cc(C(F)(F)F)c1)[C@@H](CCN1CCC2(C=Cc3ccccc32)CC1)C1CC1	15	98	
O=C(NCc1cc(C(F)(F)F)cc(C(F)(F)F)c1)C(CCN1CCC2(C=Cc3ccccc32)CC1)C1CCCCC1 (stereo not drawn)	73	160	
O=C(NCc1cc(C(F)(F)F)cc(C(F)(F)F)c1)C(CCN1CCC2(C=Cc3ccccc32)CC1)C1CC1 (stereo not drawn)	38	69	
CC(=O)N1CCCC(C(CCN2CCC3(C=Cc4ccccc43)CC2)C(=O)NCc2cc(C(F)(F)F)cc(C(F)(F)F)c2)C1 (stereo not drawn)	80	660	
C[C@H](CCN1CCC2(C=Cc3ccccc32)CC1)C(=O)NCc1cc(C(F)(F)F)cc(C(F)(F)F)c1	37	231	
O=C(CCCN1CCC2(C=Cc3ccccc32)CC1)NCc1cc(C(F)(F)F)cc(C(F)(F)F)c1		570	inhibition [18]: 80%
COC(=O)C[C@H](CCN1CCC(c2ccccc2)CC1)C(=O)NCc1cc(C(F)(F)F)cc(C(F)(F)F)c1			inhibition [3]: 42%
CC(O)C(CCN1CCC(c2ccc(F)cc2)CC1)C(=O)NCc1cc(C(F)(F)F)cc(C(F)(F)F)c1 (stereo not drawn)	462		
CC(O)C(CCN1CC[C@@]2(C=Cc3ccccc32)[C@@H](C)C1)C(=O)NCc1cc(C(F)(F)F)cc(C(F)(F)F)c1 (stereo partly drawn)	48		
C[C@H]1CN(CC[C@H](C(=O)NCc2cc(C(F)(F)F)cc(C(F)(F)F)c2)c2ccc(F)cc2)CC[C@@]12C=Cc1ccccc12		67	
CS(=O)(=O)N1CCCC(C(CCN2CCC3(C=Cc4ccccc43)CC2)C(=O)NCc2cc(C(F)(F)F)cc(C(F)(F)F)c2)C1 (stereo not drawn)		783	inhibition [18]: 70%
NC(CCN1CCC2(C=Cc3ccccc32)CC1)C(=O)NCc1cc(C(F)(F)F)cc(C(F)(F)F)c1 (stereo not drawn)			inhibition [3]: 33%
COC(=O)C[C@@H](CCN1CCC(c2ccccc2)CC1)C(=O)NCc1cc(C(F)(F)F)cc(C(F)(F)F)c1			inhibition [3]: 38%
